Reference: ChEMBL document CHEMBL1148778, “Synthesis and characterization of nonsteroidal glucocorticoid receptor modulators for multiple myeloma” (J Med Chem, 2007)

What was measured:
Progesterone receptor = molecular target: T1, Progesterone receptor (Homo sapiens, UniProt P06401); test: Binding affinity to PR
T1 sequence (P06401 whole entry): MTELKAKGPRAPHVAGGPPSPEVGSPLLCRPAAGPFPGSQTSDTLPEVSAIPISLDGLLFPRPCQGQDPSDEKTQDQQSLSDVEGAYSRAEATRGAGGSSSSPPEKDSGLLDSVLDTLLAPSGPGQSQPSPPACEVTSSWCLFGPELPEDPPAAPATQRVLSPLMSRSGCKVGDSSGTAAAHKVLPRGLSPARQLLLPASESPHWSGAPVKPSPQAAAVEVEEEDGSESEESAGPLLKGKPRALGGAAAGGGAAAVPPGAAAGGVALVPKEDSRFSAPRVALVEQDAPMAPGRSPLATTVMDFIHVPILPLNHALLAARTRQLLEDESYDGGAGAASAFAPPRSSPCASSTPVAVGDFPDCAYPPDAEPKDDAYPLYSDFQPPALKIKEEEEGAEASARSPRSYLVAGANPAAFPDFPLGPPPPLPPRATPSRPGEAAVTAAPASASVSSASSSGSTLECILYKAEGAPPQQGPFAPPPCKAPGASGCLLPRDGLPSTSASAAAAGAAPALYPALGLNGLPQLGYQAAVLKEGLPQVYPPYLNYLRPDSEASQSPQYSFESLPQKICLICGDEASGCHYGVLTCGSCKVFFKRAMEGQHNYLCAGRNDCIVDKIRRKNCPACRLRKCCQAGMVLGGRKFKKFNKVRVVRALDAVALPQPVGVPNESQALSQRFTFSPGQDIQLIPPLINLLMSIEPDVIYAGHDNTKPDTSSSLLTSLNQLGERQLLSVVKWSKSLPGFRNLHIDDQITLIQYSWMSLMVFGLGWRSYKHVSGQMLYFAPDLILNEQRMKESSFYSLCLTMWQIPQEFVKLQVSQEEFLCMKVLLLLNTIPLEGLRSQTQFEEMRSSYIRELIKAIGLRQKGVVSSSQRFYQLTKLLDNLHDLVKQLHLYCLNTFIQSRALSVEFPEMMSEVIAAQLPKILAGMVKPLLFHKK
How it was run: (§1)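 Competitive binding assays on PR and MR. Values are means of at least three separate experiments, each with triplicate determinations, ± SEM. A value without SEM comes from a single determination.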

Glucocorticoid receptor [1] = molecular target: T2, Glucocorticoid receptor (Homo sapiens, UniProt P04150); test: Binding affinity to GR
T2 sequence (P04150 whole entry): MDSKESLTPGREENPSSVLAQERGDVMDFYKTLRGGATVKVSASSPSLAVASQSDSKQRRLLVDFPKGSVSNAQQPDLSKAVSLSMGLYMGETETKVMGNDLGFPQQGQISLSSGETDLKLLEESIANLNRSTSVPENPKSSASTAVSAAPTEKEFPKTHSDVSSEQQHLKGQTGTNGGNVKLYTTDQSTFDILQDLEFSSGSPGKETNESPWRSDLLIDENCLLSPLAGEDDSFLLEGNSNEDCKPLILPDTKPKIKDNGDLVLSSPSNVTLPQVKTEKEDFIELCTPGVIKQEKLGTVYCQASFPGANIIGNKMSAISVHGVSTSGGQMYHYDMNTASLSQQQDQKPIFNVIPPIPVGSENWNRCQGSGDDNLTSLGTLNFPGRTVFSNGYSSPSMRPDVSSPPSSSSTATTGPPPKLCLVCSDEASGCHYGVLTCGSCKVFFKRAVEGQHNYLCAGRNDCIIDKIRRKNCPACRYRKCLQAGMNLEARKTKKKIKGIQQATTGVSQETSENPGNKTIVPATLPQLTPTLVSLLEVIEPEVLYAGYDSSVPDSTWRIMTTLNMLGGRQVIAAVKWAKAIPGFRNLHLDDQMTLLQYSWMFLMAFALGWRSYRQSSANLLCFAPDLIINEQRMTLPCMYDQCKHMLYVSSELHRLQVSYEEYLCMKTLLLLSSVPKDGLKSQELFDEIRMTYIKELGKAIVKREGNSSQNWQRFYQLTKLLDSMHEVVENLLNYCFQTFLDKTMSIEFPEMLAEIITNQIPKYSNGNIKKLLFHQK

RPMI-8226 [2] = test: Antiproliferative activity against human RPMI8226 cells after 4 days relative to Dexamethasone; assay type: functional
Glucocorticoid receptor [3] = molecular target: T2, Glucocorticoid receptor; test: Agonist activity at human GR expressed in CV1 cells by GRE activation assay; assay type: functional, cell-based, CV-1
RPMI-8226 [4] = test: Antiproliferative activity against human RPMI8226 cells after 4 days; assay type: functional, cell-based; conditions: RPMI-8226, 96 h
Glucocorticoid receptor [5] = molecular target: T2, Glucocorticoid receptor; test: Activity at human GR expressed in NHDFneo cells assessed as inhibition of IL-6 production; assay type: cell-based
Androgen receptor = molecular target: T3, Androgen receptor (Homo sapiens, UniProt P10275); test: Binding affinity to AR
T3 sequence (P10275 whole entry): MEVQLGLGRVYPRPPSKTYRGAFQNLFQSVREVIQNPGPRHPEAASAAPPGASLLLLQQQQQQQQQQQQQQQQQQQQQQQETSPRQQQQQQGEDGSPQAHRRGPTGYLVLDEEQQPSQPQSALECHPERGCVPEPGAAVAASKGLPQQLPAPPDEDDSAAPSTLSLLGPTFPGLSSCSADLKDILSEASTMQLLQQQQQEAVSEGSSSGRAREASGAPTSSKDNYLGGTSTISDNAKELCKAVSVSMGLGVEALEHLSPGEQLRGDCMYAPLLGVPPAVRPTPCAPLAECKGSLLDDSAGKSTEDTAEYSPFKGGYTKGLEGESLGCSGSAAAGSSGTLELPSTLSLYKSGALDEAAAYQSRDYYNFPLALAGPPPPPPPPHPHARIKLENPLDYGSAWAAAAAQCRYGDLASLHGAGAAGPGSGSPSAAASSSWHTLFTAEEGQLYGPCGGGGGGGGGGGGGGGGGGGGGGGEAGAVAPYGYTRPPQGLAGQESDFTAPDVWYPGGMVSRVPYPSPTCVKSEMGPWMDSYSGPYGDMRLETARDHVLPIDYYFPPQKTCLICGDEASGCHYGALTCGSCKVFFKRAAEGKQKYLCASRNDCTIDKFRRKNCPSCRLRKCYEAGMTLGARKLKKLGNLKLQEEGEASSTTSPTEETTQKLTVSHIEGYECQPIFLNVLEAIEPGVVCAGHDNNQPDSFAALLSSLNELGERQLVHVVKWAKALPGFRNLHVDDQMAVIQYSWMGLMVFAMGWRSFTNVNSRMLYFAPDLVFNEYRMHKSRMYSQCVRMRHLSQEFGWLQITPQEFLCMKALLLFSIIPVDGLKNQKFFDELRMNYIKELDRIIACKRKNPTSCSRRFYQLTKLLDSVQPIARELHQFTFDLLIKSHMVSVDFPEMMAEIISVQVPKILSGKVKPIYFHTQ

[6] = molecular target: T4, Mineralocorticoid receptor (Homo sapiens, UniProt P08235); test: Binding affinity to MR; how it was run: as §1
T4 sequence (P08235 whole entry): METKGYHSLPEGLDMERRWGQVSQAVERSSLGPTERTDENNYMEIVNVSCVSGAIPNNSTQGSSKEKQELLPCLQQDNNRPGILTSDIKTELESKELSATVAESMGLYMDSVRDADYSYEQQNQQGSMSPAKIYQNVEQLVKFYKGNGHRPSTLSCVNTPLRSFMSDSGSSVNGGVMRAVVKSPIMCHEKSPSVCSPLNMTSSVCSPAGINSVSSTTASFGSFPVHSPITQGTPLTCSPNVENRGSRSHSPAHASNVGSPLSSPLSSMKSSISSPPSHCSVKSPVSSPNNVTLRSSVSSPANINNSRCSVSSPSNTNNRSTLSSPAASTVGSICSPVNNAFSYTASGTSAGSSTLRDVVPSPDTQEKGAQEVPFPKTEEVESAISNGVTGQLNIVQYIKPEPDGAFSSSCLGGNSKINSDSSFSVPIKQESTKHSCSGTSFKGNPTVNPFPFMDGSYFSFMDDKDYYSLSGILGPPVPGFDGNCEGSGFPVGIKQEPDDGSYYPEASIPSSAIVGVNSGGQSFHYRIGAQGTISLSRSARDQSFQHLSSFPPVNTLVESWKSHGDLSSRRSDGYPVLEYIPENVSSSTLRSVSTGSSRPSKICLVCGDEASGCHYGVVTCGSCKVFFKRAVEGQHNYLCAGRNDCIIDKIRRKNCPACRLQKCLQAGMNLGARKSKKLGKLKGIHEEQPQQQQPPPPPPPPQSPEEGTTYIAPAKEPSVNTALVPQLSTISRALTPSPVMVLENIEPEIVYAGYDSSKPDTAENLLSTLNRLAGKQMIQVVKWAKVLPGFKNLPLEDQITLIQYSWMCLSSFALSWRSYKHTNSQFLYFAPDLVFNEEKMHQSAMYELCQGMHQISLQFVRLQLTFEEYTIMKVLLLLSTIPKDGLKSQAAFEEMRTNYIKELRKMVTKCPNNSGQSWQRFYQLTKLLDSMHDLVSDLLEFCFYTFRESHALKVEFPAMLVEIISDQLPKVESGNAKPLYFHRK

Glucocorticoid receptor [7] = molecular target: T2, Glucocorticoid receptor; test: Antagonist activity at human GR expressed in CV1 cells by GRE activation assay; assay type: functional, cell-based, CV-1

| Compound | Ki (Progesterone receptor) | Ki (Glucocorticoid receptor [1]) | Efficacy (RPMI-8226 [2]) | EC50 (Glucocorticoid receptor [3]) | IC50 (RPMI-8226 [4]) | IC50 (Glucocorticoid receptor [5]) | Ki (Androgen receptor) | Ki [6] | EC50 (Glucocorticoid receptor [7]) |
| --- | --- | --- | --- | --- | --- | --- | --- | --- | --- |
| CC/C=C(\C)c1ccsc1/C=C1\Oc2ccc(O)c(OC)c2-c2ccc3c(c21)C(C)=CC(C)(C)N3 | 57 nM | 4.4 nM | 94% | 0.5 nM | 22 nM | 6.1 nM | 346 nM | 42 nM | – |
| COc1c(O)ccc2c1-c1ccc3c(c1/C(=C/c1sccc1C(=O)N1CCCCC1)O2)C(C)=CC(C)(C)N3 | – | – | 95% | 0.3 nM | 16 nM | 1 nM | – | – | – |
| C[C@@H]1C[C@H]2[C@@H]3CCC4=CC(=O)C=C[C@]4(C)[C@@]3(F)[C@@H](O)C[C@]2(C)[C@@]1(O)C(=O)CO [DEXAMETHASONE] | – | – | 100% | – | 6.5 nM | – | – | – | – |
| COc1c(O)ccc2c1-c1ccc3c(c1/C(=C/c1sccc1C(O)C(F)(F)F)O2)C(C)=CC(C)(C)N3 (single isomer, unassigned; (+)) | – | – | – | – | – | – | – | – | 0.2 nM |
| COc1c(O)ccc2c1-c1ccc3c(c1/C(=C/c1sccc1C(C)=O)O2)C(C)=CC(C)(C)N3 | – | – | 95% | 0.6 nM | 16 nM | 0.3 nM | – | – | – |
| COC(=O)c1ccsc1/C=C1\Oc2ccc(O)c(OC)c2-c2ccc3c(c21)C(C)=CC(C)(C)N3 | – | – | 95% | 1.4 nM | 27 nM | 1.8 nM | – | – | – |
| CCCCC(O)c1ccsc1/C=C1\Oc2ccc(O)c(OC)c2-c2ccc3c(c21)C(C)=CC(C)(C)N3 (racemic) | – | – | – | – | – | – | – | – | 0.6 nM |
| COc1c(O)ccc2c1-c1ccc3c(c1/C(=C/c1sccc1/C(C)=N/O)O2)C(C)=CC(C)(C)N3 | 790 nM | 0.6 nM | 96% | 5 nM | 9.9 nM | 1.1 nM | 290 nM | 21 nM | – |
